Data on 7 compounds can be found in PubChem BioAssay AID651723 (Broad Institute, 2012).

In all, about 350,000 compounds went through this assay and about 740 (0.21%) were called active.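 How the source made its calls: active means every replicate reaching activation of at least 50%, whatever the mean replicate activation; inconclusive means replicates that disagree or another doubt; inactive means the rest.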 The full list was thinned out, with actives kept by preference.

The assay in a line: compounds raising PGC1a acetylation signal, primary screen, PGC1a modulator project, cell-based, U2OS, AlphaScreen, signal-increasing mode (AID 651723). To be noted: overnight, at 15.6 µM, active compounds read high. In short, it runs like this:
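Test system: U2OS cells expressing flag-PGC1a plus GCN5; Amount: 7000 U2OS cells per well; Compound: single test concentration per compound; Incubation: compound overnight at 37 °C, each detection step 1 h RT; Signal: AlphaScreen lysate read.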
Regarding `CN(C)CC1Oc2ccccc2OC1(O)c1ccccc1` (configuration not stated), the activation was 249% (active). The value for `CCC(C)(O)C(=O)OC1C(=O)OC2CC3C(C)=CC(=O)C(O)C3(C)C3C4(O)OCC23C1C(C)C4O` (configuration not stated) was -80% (inactive); that for `O=C(CSC1c2ccccc2-c2ccccc21)N/N=C/c1ccccc1` was 73% (active); that for `CC(=O)OC1C2(CC3N4C(=O)C5(CO)SSC4(CC31O)C(=O)N5C)OC(C)C(C)(C)C2=O` (configuration not stated) was -60.7% (inactive). The value for `COC1C(O)C(C)OC(OC2CCC3(C=O)C(CCC4C3CCC3(C)C(C5=CC(=O)OC5)CCC43O)C2)C1O` (configuration not stated) was -82.1% (inactive); that for `c1ccc(C(CN2CCCCC2)c2ccccc2)cc1` was -40.7% (inactive); that for `O=C(c1cc(S(=O)(=O)N2CCOCC2)ccc1F)N1CCC2(CC1)OCCO2` was -52.8% (inactive).
